Measurements as given in ChEMBL document CHEMBL4513216, “Probing the Open Global Health Chemical Diversity Library for Multistage-Active Starting Points for Next-Generation Antimalarials” (ACS Infect Dis, 2020).

Test: Toxicity liver stage against HepG2, at 10uM
Format: cell-based
Set-up: test concentration 10 uM, cell line HepG2-A16-CD81EGFP
Settings: human, HepG2-A16-CD81EGFP cells; read-out: INHIBITION
How it was run: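 Uninfected HepG2-A16-CD81EGFP cells, 3 × 10^3 per well, 1536-well, plated on prespotted compound at 10 μM final, parasite-free screening media added to match infected plates; puromycin 10 μM positive, DMSO 0.5% negative; run in parallel with 48 h PbLuc assay at 37 °C, 5% CO2; viability by CellTiter-Glo luminescence, normalized to controls.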

Row | Structure (SMILES) | cytotoxicity at 10 µM [%]
1 | Cc1ncoc1C(=O)N1CCCC(C(=O)c2cccc(OC(C)C)c2)C1 (stereo not given) | 8.84
2 | CCNC(=O)NC[C@H]1C[C@@H]2CCN1C[C@@H]2c1cc(-c2cccs2)nn1C | -5.72
3 | Cc1n[nH]c2c1C(c1ccc(O)cc1)SCC(=O)N2 (stereo not given) | 10.6
4 | c1ccc(CNc2nc(N3CCOCC3)nc3nccnc23)cc1 | 10.5
5 | Cc1cc(CN2CCC(CNS(=O)(=O)c3ccccc3Cl)CC2)c(C)o1 | 9.51
6 | CN1CCN(C(=O)[C@H]2CC[C@@H]3[C@@H](CCN3Cc3nccs3)O2)CC1 | 5.41
7 | CCN1CCN(C(=O)Cn2nc(C(F)(F)F)c(Br)c2C2CC2)CC1 | -8.78
8 | O=C(COc1ccc2c(c1)OCO2)NCc1ccco1 | 3.22
9 | CC1(C)CC2(CCO1)NC(=O)c1cc(Br)ccc1-n1nnnc12 (stereo not given) | 5.97
10 | Cc1ccc(CNC(=O)c2nn(C)c3c2CS(=O)(=O)CC3)o1 | 6.14
11 | COc1ccccc1CNC(=O)Cn1ncc2c1c(C)nn2C | 10.6
12 | Cc1cccc(CN2CCC(c3nnsc3S(C)(=O)=O)CC2)n1 | -8.69
13 | C=Cn1ncc(CN2C[C@@H]3CCCN3C[C@@H]2CCSC)c1C | 0.026
14 | c1ncc(Nc2nccc(C3CCCCN3CC3CCCCC3)n2)cn1 (stereo not given) | 3.32
15 | CN(Cc1ccc(F)cc1)CC1(O)CCN(C(=O)c2cccn2C)C1 (stereo not given) | -3.19
16 | CN(C)CCN(Cc1cccc(F)c1)C(=O)c1ccn(C)c(=O)c1 | -3.92
17 | CN1CCCC(CNC(=O)N(C)Cc2ccc(Cl)c(F)c2)C1 (stereo not given) | 1.36
18 | O=C(CN1CCc2cncnc2C1)NC1CCCCNC1=O (stereo not given) | 7.36
19 | O=C(NCC1(O)CCC1)c1c(O)cc(Cl)cc1Cl | 0.924
20 | CC1CCCCN1C(=O)COc1nc(Cc2ccc(F)cc2)no1 (stereo not given) | 1.43
21 | COc1ncnc(N)c1CNCc1ccccc1-n1cccn1 | -24.4
22 | O=C(NCC[S+]([O-])c1ccccc1)c1ccc2[nH]c(=O)[nH]c2c1 (stereo not given) | 3.18
23 | CCc1c(C(=O)Nc2ccc(F)c(C(=O)NC)c2)cnn1CC(C)C | 14.7
24 | CN(C)c1ncccc1NC(=O)COC1CCCC1 | 0.189
25 | CCOc1ccccc1C(N)CC(C)C (stereo not given) | -0.857
26 | COc1ccc(CNC2CCc3ncnn3C2)cc1OCC1CC1 (stereo not given) | -8.74
27 | CC(O)(CNC(=O)NCCc1ccc2c(c1)CCO2)c1ccsc1 (stereo not given) | 7.4
28 | Cc1cc(CNCC2CNc3ccnn3C2)no1 (stereo not given) | -6.06

Row | Structure (SMILES) | cytotoxicity at 10 µM [%]
29 | NC(=O)C1CCCN1Cc1nccn1CC(F)(F)F (stereo not given) | 12.2
30 | Cc1nc(C(=O)N(C)C)nn1-c1ccccc1C(C)C | -0.665
31 | Fc1cccc(C2CCCN2Cc2nnnn2C2CC2)c1 (stereo not given) | 2.8
32 | c1cc(-c2noc(CN3CCc4c(ncn4C4CC4)C3)n2)cs1 | 4.71
33 | Cc1ncc(CN(C)c2nc3c(cnn3C(C)(C)C)c(=O)[nH]2)s1 | -19.2
34 | Cc1nc(C(C)(C)C)sc1C(=O)NCCn1ccnc1 | -0.586
35 | CN(Cc1nnc2n1CCC2)S(=O)(=O)c1cc(Br)ccc1Br | 0.392
36 | Cn1cnnc1C1CCCN1C(=O)Nc1cccc(OC(F)F)c1 (stereo not given) | 8.25
37 | Cc1cc(NC(=O)C(C)Nc2ccn(Cc3ccccn3)n2)on1 (stereo not given) | -2.06
38 | CNC(=O)CC1CCN(C(=O)NCc2coc3ccccc23)CC1 | -11.4
39 | CC(C(=O)N1CCCCCC1)N1CCN(c2nccs2)CC1 (stereo not given) | 11.7
40 | CC(=O)N1CCCN(C(=O)NCCCN(C)S(C)(=O)=O)CC1 | -2.44
41 | O=C(NCC(CO)Cc1cccc(OC(F)(F)F)c1)c1cnccn1 (stereo not given) | 7.66
42 | Cc1ccc(CS(=O)(=O)Cc2nc(N)nc(N(C)C)n2)cc1 | 3.13
43 | CC(C)(C)c1cnc(CN2CCC(NC(=O)C3CCOCC3)CC2)o1 | -11.9
44 | O=C(NCc1ccncc1)N(Cc1ccccc1F)C1CC1 | -3.32
45 | CC(=O)N1CCCN(Cc2csc(-c3ncccn3)n2)CC1 | 7.08
46 | CCn1cnnc1C1CCN(C(=O)c2ccc3cc[nH]c3c2)CC1 | 5.16
47 | CCN1Cc2c(C(=O)NC(C)C)ncn2-c2ccccc2S1(=O)=O | -83.9
48 | CN1CCN(Cc2cn3c(n2)CN(Cc2cccnc2)CC3)CC1 | 5.25
49 | CN1CC(=O)N(c2cccc(F)c2)CC12CCNC2 (stereo not given) | 6.23
50 | Cc1cc(C)c2c(N3CCC(C(=O)N4CCOCC4)CC3)ncnc2n1 | -11.1
51 | Cc1nc(-c2ccncc2)ncc1C(C)NC(=O)CN1CCOC1=O (stereo not given) | 3.11
52 | CCNC(=O)c1ccnc(N2CCCC(COc3ccccc3C)C2)c1 (stereo not given) | 2.08
53 | CN(Cc1cccc2ncccc12)C(=O)CCn1ccc(=O)[nH]c1=O | -134
54 | c1ccc(CN(Cc2ncc[nH]2)Cc2nccs2)cc1 | 6.35
55 | CCCc1nc(N2CCCN(c3ncccn3)CC2)c2cnn(C)c2n1 | -1.18
